Source: ChEMBL document CHEMBL1122323 (J Med Chem, 1983)
Active and inactive are the calls of the source. The calls are words filed in the database; no cut-off is given here.

Columns and labels:
Rattus norvegicus [1] = species on record: Rattus norvegicus; assay: Inhibition of conditioned avoidance response (CAR) in fasted male Sprague-Dawley rats.; assay type: functional
Method in brief: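 Rats trained to climb or hurdle a barrier in a shuttle box within 30 s. Training was 11 trials at 3-min intervals on day 1, then one foot-shock reinforcement and two trials daily for 9 days. On day 10, groups of 5-10 rats were given drug or vehicle by oral gavage and tested.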

Rattus norvegicus [2] = species on record: Rattus norvegicus; assay: Inhibition of apomorphine induced stereotypy in nonfasted male Sprague-Dawley rats; assay type: functional
Method in brief: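 Groups of 10 nonfasted male Sprague–Dawley rats got test drug by oral gavage. At the previously determined time of peak effect they were challenged with apomorphine 0.5 mg/kg sc and watched for 30 min in individual cages for sniffing, licking, rearing and biting. Inhibition meant all of these were blocked for the full 30 min. ED50 was taken by Berkson's method.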

[3] = molecular target: T1, Adrenergic receptor alpha-1 (Rattus norvegicus, UniProt P15823+P23944+P43140); assay: Inhibition of [3H]WB-4101 binding to alpha-1-adrenergic receptor from rat cerebral cortex membranes; assay type: cell membranes, Membrane
T1 sequence (P15823 whole entry): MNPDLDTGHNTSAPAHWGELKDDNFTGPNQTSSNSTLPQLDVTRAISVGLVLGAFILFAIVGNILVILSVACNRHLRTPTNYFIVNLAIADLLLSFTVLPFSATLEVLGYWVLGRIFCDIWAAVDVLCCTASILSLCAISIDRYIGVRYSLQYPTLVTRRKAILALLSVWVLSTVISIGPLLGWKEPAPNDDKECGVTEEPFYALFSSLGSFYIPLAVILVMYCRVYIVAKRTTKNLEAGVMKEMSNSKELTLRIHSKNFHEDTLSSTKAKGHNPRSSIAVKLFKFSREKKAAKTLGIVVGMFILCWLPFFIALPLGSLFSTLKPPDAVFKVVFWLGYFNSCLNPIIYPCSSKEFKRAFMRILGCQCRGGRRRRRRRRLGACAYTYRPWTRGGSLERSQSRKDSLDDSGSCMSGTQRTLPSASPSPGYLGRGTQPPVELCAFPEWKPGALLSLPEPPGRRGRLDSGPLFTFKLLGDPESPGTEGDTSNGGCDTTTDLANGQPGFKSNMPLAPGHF
T1 sequence (P23944 whole entry): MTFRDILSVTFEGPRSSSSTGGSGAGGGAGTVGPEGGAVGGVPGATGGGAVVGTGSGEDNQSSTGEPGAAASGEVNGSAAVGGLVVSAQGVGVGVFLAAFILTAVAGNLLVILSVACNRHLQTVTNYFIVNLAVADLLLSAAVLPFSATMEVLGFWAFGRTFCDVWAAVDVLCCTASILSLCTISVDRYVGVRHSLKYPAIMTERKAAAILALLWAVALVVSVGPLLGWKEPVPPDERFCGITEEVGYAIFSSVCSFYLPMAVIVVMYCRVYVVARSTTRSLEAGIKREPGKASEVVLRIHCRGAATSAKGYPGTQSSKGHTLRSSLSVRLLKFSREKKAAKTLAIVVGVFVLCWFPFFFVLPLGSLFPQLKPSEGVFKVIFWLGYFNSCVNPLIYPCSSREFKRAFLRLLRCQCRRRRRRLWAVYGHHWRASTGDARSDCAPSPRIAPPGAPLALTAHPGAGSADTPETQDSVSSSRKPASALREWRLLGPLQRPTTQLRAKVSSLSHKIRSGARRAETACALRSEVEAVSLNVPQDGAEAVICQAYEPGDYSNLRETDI
T1 sequence (P43140 whole entry): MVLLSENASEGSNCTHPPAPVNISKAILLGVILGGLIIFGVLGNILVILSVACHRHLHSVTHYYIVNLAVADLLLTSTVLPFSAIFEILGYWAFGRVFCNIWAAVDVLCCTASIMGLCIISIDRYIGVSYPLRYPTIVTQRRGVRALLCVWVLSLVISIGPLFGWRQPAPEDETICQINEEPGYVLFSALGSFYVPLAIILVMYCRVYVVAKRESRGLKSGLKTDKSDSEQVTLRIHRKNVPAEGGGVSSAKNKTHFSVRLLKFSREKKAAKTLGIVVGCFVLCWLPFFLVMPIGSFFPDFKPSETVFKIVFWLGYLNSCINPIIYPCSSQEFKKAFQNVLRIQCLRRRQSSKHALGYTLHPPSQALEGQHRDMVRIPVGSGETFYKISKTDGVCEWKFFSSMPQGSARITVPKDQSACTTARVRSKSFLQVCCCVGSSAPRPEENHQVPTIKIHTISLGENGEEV

Rattus norvegicus [4] = species on record: Rattus norvegicus; assay: Induction of catalepsy in nonfasted, male Sprague-Dawley rats (dose that produced catalepsy in 50% of the animals); value may range from 58.7 to 141.5; assay type: functional
Rattus norvegicus [5] = species on record: Rattus norvegicus; assay: Induction of catalepsy in nonfasted, male Sprague-Dawley rats (dose that produced catalepsy in 50% of the animals); value may range from 77.0 to 151.3; assay type: functional
Rattus norvegicus [6] = species on record: Rattus norvegicus; assay: Induction of catalepsy in nonfasted, male Sprague-Dawley rats (dose that produced catalepsy in 50% of the animals); value may range from 27.5 to 74.3; assay type: functional
Rattus norvegicus [7] = species on record: Rattus norvegicus; assay: Induction of catalepsy in nonfasted, male Sprague-Dawley rats (dose that produced catalepsy in 50% of the animals); value may range from 69.6 to 172.9; assay type: functional
Rattus norvegicus [8] = species on record: Rattus norvegicus; assay: Inhibition of apomorphine induced stereotypy in nonfasted male Sprague-Dawley rats; inactive; assay type: functional, organism-based

In the case of `N#Cc1cccnc1N1CCN(CCCCN2C(=O)CC3(CCCC3)CC2=O)CC1`, the ED50 (Rattus norvegicus [1]) is reported as 45 mg/kg, the ED50 (Rattus norvegicus [2]) is reported as 36.6 mg/kg and the IC50 [3] is reported as 360 nM.

For `O=C1CC2(CCCC2)CC(=O)N1CCCN1CCN(c2cccc(Cl)c2)CC1`, the ED50 (Rattus norvegicus [1]) was 28.2 mg/kg and the IC50 [3] was 150 nM.

`Cc1ccccc1N1CCN(CCCCN2C(=O)CC3(CCCC3)CC2=O)CC1` showed an ED50 (Rattus norvegicus [1]) of ~100 mg/kg and an IC50 [3] of 44 nM.

`O=C1CC2(CCCC2)CC(=O)N1CCCCN1CCN(c2ccccc2F)CC1` gave an ED50 (Rattus norvegicus [1]) of 37.1 mg/kg and an ED50 (Rattus norvegicus [4]) of 91.1 mg/kg.

For `Cc1ccnc(N2CCN(CCCCN3C(=O)CC4(CCCC4)CC3=O)CC2)n1`, the ED50 (Rattus norvegicus [1]) was 52.4 mg/kg and the IC50 [3] was > 1000 nM.

In the case of `O=C1CC2(CCCCCC2)C(=O)N1CCCCN1CCN(c2ncccn2)CC1`, the ED50 (Rattus norvegicus [1]) is reported as 51.5 mg/kg and the IC50 [3] is reported as > 1000 nM.

Compound `CC12CC1(C)C(=O)N(CCCCN1CCN(c3ncccn3)CC1)C2=O` (centres undefined) has an ED50 (Rattus norvegicus [1]) of 91.6 mg/kg and an IC50 [3] of 680 nM.

Work on `COc1ccccc1N1CCN(CCN2C(=O)CC(C)(C)CC2=O)CC1` yielded an ED50 (Rattus norvegicus [1]) of 91.2 mg/kg and an IC50 [3] of 895 nM.

With `O=C1CC2(CCCCC2)C(=O)N1CCCCN1CCN(c2ncccn2)CC1` the ED50 (Rattus norvegicus [1]) was 58.4 mg/kg and the IC50 [3] was > 1000 nM.

With `O=C1CC2(CCCC2)CC(=O)N1CCCCN1CCN(c2ccccc2)CC1` the ED50 (Rattus norvegicus [1]) was 30.7 mg/kg and the ED50 (Rattus norvegicus [5]) was 108 mg/kg.

In the case of `O=C1CC2(CCCC2)CC(=O)N1CCCN1CCN(c2ncccn2)CC1`, the ED50 (Rattus norvegicus [1]) is reported as > 100 mg/kg.

`COc1ccccc1N1CCN(CCCN2C(=O)CC3(CCCC3)CC2=O)CC1` was tested, and the ED50 (Rattus norvegicus [1]) was 24.1 mg/kg and the IC50 [3] was 19 nM.

Compound `COc1cccnc1N1CCN(CCCCN2C(=O)CC3(CCCC3)CC2=O)CC1` has an ED50 (Rattus norvegicus [1]) of 55.2 mg/kg and an IC50 [3] of 65 nM.

For `N#Cc1cccnc1N1CCN(CCN2C(=O)CC3(CCCC3)CC2=O)CC1`, the ED50 (Rattus norvegicus [1]) was > 100 mg/kg.

`COc1ccccc1N1CCN(CCN2C(=O)C(C)CC(C)C2=O)CC1` (centres undefined) was tested, and the ED50 (Rattus norvegicus [1]) was > 100 mg/kg.

With `O=C1CC2(CCCC2)CC(=O)N1CCCCCN1CCN(c2ncccn2)CC1` the ED50 (Rattus norvegicus [1]) was > 100 mg/kg.

In the case of `O=C1C2C3C=CC(CC3)C2C(=O)N1CCCCN1CCN(c2ncccn2)CC1` (centres undefined), the ED50 (Rattus norvegicus [1]) is reported as > 100 mg/kg.

In the case of `CSc1ccc2c(c1)N(CCC1CCCCN1C)c1ccccc1S2` (centres undefined) [THIORIDAZINE], the ED50 (Rattus norvegicus [1]) is reported as 126 mg/kg and the ED50 (Rattus norvegicus [6]) is reported as 45.2 mg/kg.

In the case of `O=C1CC2(CCCC2)CC(=O)N1CCN1CCN(c2ccccc2)CC1`, the ED50 (Rattus norvegicus [1]) is reported as > 100 mg/kg.

For `O=C1CC2(CCCC2)CC(=O)N1CCN1CCN(c2cccc(Cl)c2)CC1`, the ED50 (Rattus norvegicus [1]) was > 100 mg/kg.

With `COc1ccccc1N1CCN(CCN2C(=O)CC3(CCCC3)CC2=O)CC1` [BMY-7378] the ED50 (Rattus norvegicus [1]) was 52.1 mg/kg.

Compound `COc1ccccc1N1CCN(CCN2C(=O)CCC(C)(C)C2=O)CC1` has an ED50 (Rattus norvegicus [1]) of 55.3 mg/kg and an IC50 [3] of 480 nM.

Compound `O=C(CCCN1CCC(O)(c2ccc(Cl)cc2)CC1)c1ccc(F)cc1` [HALOPERIDOL] has an ED50 (Rattus norvegicus [1]) of 2.8 mg/kg.

For `N#Cc1cccnc1N1CCN(CCCN2C(=O)CC3(CCCC3)CC2=O)CC1`, the ED50 (Rattus norvegicus [1]) was > 100 mg/kg.

Work on `O=C1CC2(CCCC2)CC(=O)N1CCCCN1CCN(c2ccccc2[N+](=O)[O-])CC1` yielded an ED50 (Rattus norvegicus [1]) of 48.8 mg/kg and an IC50 [3] of 110 nM.

`O=C1CC2(CCCC2)CC(=O)N1CCCCN1CCN(c2ccccc2Cl)CC1` showed an ED50 (Rattus norvegicus [1]) of 77.8 mg/kg and an ED50 (Rattus norvegicus [7]) of 109 mg/kg.

Compound `CN1CCN(C2=Nc3cc(Cl)ccc3Nc3ccccc32)CC1` [CLOZAPINE] has an ED50 (Rattus norvegicus [1]) of 24.1 mg/kg.

With `O=C1CC2(CCCC2)CC(=O)N1CCCCN1CCN(c2ccccn2)CC1` the ED50 (Rattus norvegicus [1]) was 34 mg/kg and the IC50 [3] was 275 nM.

`COc1ccccc1N1CCN(CCN2C(=O)CC3(CCCCCCC3)C2=O)CC1` was tested, and the ED50 (Rattus norvegicus [1]) was 69.9 mg/kg and the IC50 [3] was > 1000 nM.

`COc1ccccc1N1CCN(CCN2C(=O)CC3(CCCCC3)C2=O)CC1` was tested, and the ED50 (Rattus norvegicus [1]) was 50 mg/kg and the IC50 [3] was 240 nM.

In the case of `CC1(C)CC(=O)N(CCCCN2CCN(c3ncccn3)CC2)C(=O)C1` [GEPIRONE], the ED50 (Rattus norvegicus [1]) is reported as 52.5 mg/kg and the NA (Rattus norvegicus [8]) is reported as “inactive”.

With `O=C1CCC2(CCCC2)CC(=O)N1CCCCN1CCN(c2ncccn2)CC1` the ED50 (Rattus norvegicus [1]) was > 50 mg/kg and the IC50 [3] was 820 nM.

For `COc1ccccc1N1CCN(CCCCN2C(=O)CC3(CCCC3)CC2=O)CC1`, the ED50 (Rattus norvegicus [1]) was 20.5 mg/kg and the IC50 [3] was 13 nM.

Work on `O=C1CC2(CCCC2)CC(=O)N1CCCCN1CCN(c2cccc(Cl)c2)CC1` yielded an ED50 (Rattus norvegicus [1]) of 27.6 mg/kg and an IC50 [3] of 23 nM.

In the case of `O=C1CC2(CCCC2)CC(=O)N1CCCCN1CCN(c2ncccn2)CC1` [BUSPIRONE], the ED50 (Rattus norvegicus [2]) is reported as 28 mg/kg.
